Measurements from ChEMBL document CHEMBL3259611, “Suppression of inflammatory responses by handelin, a guaianolide dimer from Chrysanthemum boreale, via downregulation of NF-κB signaling and pro-inflammatory cytokine production” (J Nat Prod, 2014).
Active and inactive are the calls of the source. The rule behind the calls is not given here.

Key:
[1] = target: T1, Nuclear factor NF-kappa-B p105 subunit (Mus musculus) (UniProt P25799); experiment: Inhibition of LPS-induced NF-kappaB p50 binding to DNA in mouse RAW264.7 cells at 10 to 40 uM after 1.5 hrs by spectrophotometry in presence of mutant oligonucleotide; type: cell-based
T1 sequence (whole entry): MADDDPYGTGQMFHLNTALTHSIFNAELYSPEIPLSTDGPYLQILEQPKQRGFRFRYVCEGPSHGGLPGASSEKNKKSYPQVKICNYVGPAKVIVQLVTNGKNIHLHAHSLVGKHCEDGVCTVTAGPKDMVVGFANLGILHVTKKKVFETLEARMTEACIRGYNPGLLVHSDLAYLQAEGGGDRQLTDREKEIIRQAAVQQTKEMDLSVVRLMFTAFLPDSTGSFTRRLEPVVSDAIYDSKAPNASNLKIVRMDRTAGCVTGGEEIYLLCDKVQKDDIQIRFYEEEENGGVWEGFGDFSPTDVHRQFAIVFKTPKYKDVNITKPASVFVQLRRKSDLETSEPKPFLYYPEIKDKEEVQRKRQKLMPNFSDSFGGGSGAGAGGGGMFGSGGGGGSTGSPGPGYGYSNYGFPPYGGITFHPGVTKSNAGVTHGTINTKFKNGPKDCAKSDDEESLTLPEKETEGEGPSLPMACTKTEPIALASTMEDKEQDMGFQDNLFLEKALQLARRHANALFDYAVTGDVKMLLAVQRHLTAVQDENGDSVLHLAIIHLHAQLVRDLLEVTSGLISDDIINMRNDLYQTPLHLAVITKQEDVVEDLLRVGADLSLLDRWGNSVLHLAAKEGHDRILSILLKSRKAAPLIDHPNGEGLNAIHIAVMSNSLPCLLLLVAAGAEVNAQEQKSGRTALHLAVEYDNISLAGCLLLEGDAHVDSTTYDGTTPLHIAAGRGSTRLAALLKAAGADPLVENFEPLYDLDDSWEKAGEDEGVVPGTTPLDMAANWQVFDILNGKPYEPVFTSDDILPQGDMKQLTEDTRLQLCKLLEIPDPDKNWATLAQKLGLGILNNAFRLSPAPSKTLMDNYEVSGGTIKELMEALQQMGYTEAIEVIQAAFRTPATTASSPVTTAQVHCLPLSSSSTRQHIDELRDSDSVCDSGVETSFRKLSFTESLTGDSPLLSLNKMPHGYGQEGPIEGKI

[2] = test system: RAW264.7; experiment: Antiinflammatory activity in mouse RAW264.7 cells assessed as inhibition of LPS-induced iNOS mRNA expression at 10 uM after 5 hrs by RT-PCR analysis relative to control; type: functional
Summary of the method: (§1)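 RAW 264.7 cells exposed to 1 μg/mL LPS with or without compound for 5 h. Total RNA was analysed by RT-PCR: 25−30 cycles with annealing at 55 °C. Products were separated on 2% agarose gel with SYBR-Safe staining. Experiments in triplicate.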

[3] = test system: RAW264.7; experiment: Antiinflammatory activity in mouse RAW264.7 cells assessed as inhibition of LPS-induced COX2 protein expression at 20 uM after 16 hrs by Western blotting analysis relative to control; type: functional
Summary of the method: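 RAW 264.7 cells given LPS (1 μg/mL) with or without compound for 16 h. Cell lysates were Western blotted for iNOS and COX-2 (6−15% SDS-PAGE, PVDF, ECL detection). Performed in triplicate.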

[4] = test system: RAW264.7; experiment: Inhibition of LPS-induced NFkappaB transcriptional activity in mouse RAW264.7 cells assessed as […] at 40 uM after 30 mins by Western blotting analysis relative to control; type: cell-based
Summary of the method: (§2)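 Macrophages were exposed to compound for 30 min before LPS stimulation, with proteins extracted 30 min later. Nuclear extracts were prepared in Tris/KCl/NP-40 lysis buffer, then 420 mM NaCl buffer, and the cytosolic fraction was kept for IκB-α. Western blot on PVDF with ECL detection. Tests in triplicate; representative of three separate experiments.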

[5] = test system: Rattus norvegicus; experiment: Antiinflammatory activity in po dosed rat paw edema model assessed as inhibition of carrageenan-induced serum IL-1beta production administered 30 mins prior to carrageenan challenge measured after 6 hrs by ELISA relative to vehicle-treated control
[6] = test system: RAW264.7; experiment: Antiinflammatory activity in mouse RAW264.7 cells assessed as inhibition of LPS-induced iNOS mRNA expression at 40 uM after 5 hrs by RT-PCR analysis relative to control; type: functional; summary of the method: as §1
[7] = test system: RAW264.7; experiment: Antiinflammatory activity in mouse RAW264.7 cells assessed as inhibition LPS-induced IL-1beta mRNA expression at 20 uM after 4 hrs by RT-PCR analysis relative to control; type: functional
Summary of the method: (§3)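 RAW 264.7 cells stimulated with LPS (1 μg/mL) with or without compound for 4 h. Total RNA was isolated and cytokine mRNA was analysed by RT-PCR: 94 °C 4 min, then 25−30 cycles of 94/55/72 °C for 30 s each, then 72 °C 5 min. Products were run on 2% agarose and stained with SYBR-Safe. Triplicate, representative of three experiments.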

[8] = test system: RAW264.7; experiment: Antiinflammatory activity in mouse RAW264.7 cells assessed as inhibition of LPS-induced iNOS mRNA expression at 20 uM after 5 hrs by RT-PCR analysis relative to control; type: functional; summary of the method: as §1
[9] = test system: Rattus norvegicus; experiment: Antiinflammatory activity in rat paw edema model assessed as inhibition of carrageenan-induced paw edema at 20 mg/kg, po administered 30 mins prior to carrageenan challenge measured after 4 hrs relative to vehicle-treated control; type: functional
Summary of the method: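 Male Sprague–Dawley rats (150–170 g, 5 weeks old); compound dissolved in 0.5% CMC-Na and given orally 30 min before subplantar injection of 0.1 mL 1% carrageenan suspension in saline into the right hind paw, with saline injected into the left. Paw volume read by plethysmometer at 0 h and up to 6 h; n = 6.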

[10] = target: T1, Nuclear factor NF-kappa-B p105 subunit (Mus musculus); experiment: Inhibition of LPS-induced NFkappaB P50 protein nuclear translocation in mouse RAW264.7 cells at 20 uM after 30 mins by Western blotting analysis relative to control; type: cell-based; summary of the method: as §2
[11] = test system: RAW264.7; experiment: Inhibition of LPS-induced NFkappaB transcriptional activity in mouse RAW264.7 cells assessed as reduction of phosphorylated IkappaB-alpha level at 40 uM after 30 mins by Western blotting analysis relative to control; type: cell-based; summary of the method: as §2
[12] = test system: Mus musculus; experiment: Antiinflammatory activity in ICR mouse ear edema model assessed as inhibition of TPA-induced IL-1beta protein expression in ear tissue at 10 to 20 mg/kg, po administered 30 mins prior to TPA challenge measured after 4 hrs by Western blotting analysis relative to vehicle-treated control; type: functional, organism-based
Summary of the method: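 ICR mice (male, 18−20 g, 5 weeks old) dosed orally 30 min before TPA (1.0 μg in 20 μL acetone) was applied to inner and outer surfaces of the right ear. Killed by cervical dislocation after 4 h. Edema taken as the weight of a 5 mm punch biopsy of the right ear over the left. Ear homogenates were Western blotted for iNOS, COX-2 and IL-1β.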

[13] = test system: RAW264.7; experiment: Antiinflammatory activity in mouse RAW264.7 cells assessed as inhibition LPS-induced TNF-alpha mRNA expression at 20 uM after 4 hrs by RT-PCR analysis relative to control; type: functional; summary of the method: as §3

For `C=C1C(=O)O[C@@H]2[C@@H]3[C@@]4(C=C[C@@]3(C)[C@]3(C4)C(=O)O[C@@H]4[C@H]5C(C)=CC[C@H]5[C@](C)(O)C[C@H](OC(C)=O)[C@H]43)[C@](C)(O)CC[C@@H]12`, the inhibition [1] was “Active”, the “fold change (FC)” value [2] was 0.74 and the “fold change (FC)” value [3] was 0.2. The fold change (FC) [4] was 1.83, the inhibition [5] was “Dose-dependent effect” and the “fold change (FC)” value [6] was 0.58. For the same molecule, the “fold change (FC)” value [7] was 0.79, the “fold change (FC)” value [8] was 0.67 and the inhibition in vivo at 20 mg/kg [9] was 35%. The fold change (FC) [10] was 0.21, the fold change (FC) [11] was 0.44 and the inhibition [12] was “Active”. The “fold change (FC)” value [13] was 0.66.
